From ChEMBL document CHEMBL5500386, “Design, synthesis and bioactivity evaluation of 4-hydroxycoumarin derivatives as potential anti-inflammatory agents against acute lung injury and colitis” (Eur J Med Chem, 2024)
pIC50: −log10 of the molar value. Calls of active or inactive are those of the source. The rule behind the calls is not given here.

How the values were obtained:
[1] = target: Mitogen-activated protein kinase 9 (Homo sapiens) (UniProt P45984); experiment: Inhibition of JNK2 (unknown origin) at 10 uM relative to control
Chain of Mitogen-activated protein kinase 9 (Homo sapiens) (P45984 whole entry, looked up): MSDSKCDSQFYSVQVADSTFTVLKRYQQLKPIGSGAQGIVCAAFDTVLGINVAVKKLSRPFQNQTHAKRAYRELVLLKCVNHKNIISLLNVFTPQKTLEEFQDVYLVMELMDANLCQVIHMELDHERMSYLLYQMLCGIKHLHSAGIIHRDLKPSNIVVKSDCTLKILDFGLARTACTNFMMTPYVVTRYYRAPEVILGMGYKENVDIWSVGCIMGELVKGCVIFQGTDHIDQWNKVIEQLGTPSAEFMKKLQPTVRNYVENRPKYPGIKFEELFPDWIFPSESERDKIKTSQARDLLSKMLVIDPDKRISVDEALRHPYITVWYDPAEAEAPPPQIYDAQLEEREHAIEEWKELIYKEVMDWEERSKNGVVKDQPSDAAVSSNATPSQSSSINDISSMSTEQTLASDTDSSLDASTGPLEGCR

[2] = target: T1, Inhibitor of nuclear factor kappa-B kinase subunit beta (Homo sapiens) (UniProt O14920); experiment: Inhibition of IKKbeta (unknown origin) at 10 uM relative to control
T1 sequence (whole entry): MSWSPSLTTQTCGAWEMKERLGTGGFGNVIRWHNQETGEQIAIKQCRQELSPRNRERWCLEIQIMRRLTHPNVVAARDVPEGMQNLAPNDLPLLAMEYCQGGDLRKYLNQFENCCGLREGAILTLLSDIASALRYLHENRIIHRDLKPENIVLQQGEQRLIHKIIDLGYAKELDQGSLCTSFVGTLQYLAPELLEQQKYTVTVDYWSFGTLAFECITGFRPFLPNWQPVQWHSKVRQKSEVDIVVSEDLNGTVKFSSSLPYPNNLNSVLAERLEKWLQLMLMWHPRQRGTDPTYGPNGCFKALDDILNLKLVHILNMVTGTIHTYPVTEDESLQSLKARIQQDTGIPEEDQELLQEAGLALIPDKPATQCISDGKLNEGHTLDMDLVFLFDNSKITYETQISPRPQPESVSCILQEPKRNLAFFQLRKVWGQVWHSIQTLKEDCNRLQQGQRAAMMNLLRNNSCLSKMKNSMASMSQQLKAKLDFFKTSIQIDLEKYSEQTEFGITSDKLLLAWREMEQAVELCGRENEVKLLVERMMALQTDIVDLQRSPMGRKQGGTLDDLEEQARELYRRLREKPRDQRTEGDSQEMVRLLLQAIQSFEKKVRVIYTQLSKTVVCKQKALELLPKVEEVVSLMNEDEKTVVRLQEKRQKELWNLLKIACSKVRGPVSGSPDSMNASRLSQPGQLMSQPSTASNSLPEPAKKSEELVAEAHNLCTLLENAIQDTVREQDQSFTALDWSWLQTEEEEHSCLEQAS

Mus musculus [3] = experiment: Protection against LPS-induced C57BL/6 mouse model of acute lung injury assessed as reduction in inflammatory cell infiltration in lung at 20 mg/kg, po administered 3 times for every 12 hrs followed by LPS stimulation at 5 mg/kg and measured after 6 hrs by immunohistochemical staining based analysis; format: functional, organism-based; conditions: time 30.0 hrs
Summary of the method: (§1)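 LPS-induced ALI in C57BL/6 mice: 20 mg/kg orally three times at 12 h intervals, then intratracheal LPS 5 mg/kg, lungs taken at 6 h. F4/80 IHC: xylene deparaffinisation, citrate pH 6 retrieval for 25 min, primary antibody at 4 °C for 12 h, secondary 1:2000, DAB and hematoxylin. Viewed at ×20.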

Mus musculus [4] = experiment: Protection against LPS-induced C57BL/6 mouse model of acute lung injury assessed as reduction in immune markers at 20 mg/kg, po administered 3 times for every 12 hrs followed by LPS stimulation at 5 mg/kg and measured after 6 hrs by immunohistochemical staining based analysis; format: functional, organism-based; conditions: time 30.0 hrs; summary of the method: as §1
J774.A1 = experiment: Antiinflammatory activity in LPS-induced mouse J774.A1 cells assessed as inhibition of IL-6 production pretreated for 30 mins followed by LPS stimulation and measured after 24 hrs by ELISA; format: functional, cell-based
Summary of the method: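 Cells pretreated 30 min with a gradient of concentrations (2.5–10 μM range) or DMSO, then given LPS 0.5 μg/mL for 24 h. IL-6 in medium measured by ELISA and normalised to living cell number by MTT. Expressed as % of the LPS group, mean ± SEM of triplicates. IC50 taken from the concentration-response.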

Mus musculus [5] = experiment: Protection against LPS-induced C57BL/6 mouse model of acute lung injury assessed as reduction in IL-6 level in BALF at 20 mg/kg, po administered 3 times for every 12 hrs followed by LPS stimulation at 5 mg/kg and measured after 6 hrs by ELISA; format: functional, organism-based; conditions: time 30.0 hrs
Summary of the method: (§2)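 C57BL/6 mice, 6 per group. Gavaged at 20 mg/kg three times at 12 h intervals; controls received saline, and dexamethasone 20 mg/kg served as reference. After the last dose, LPS 5 mg/kg given intratracheally. At 6 h, blood collected for serum IL-6 by ELISA. Left lung lavaged with 3 × 200 μL saline, and BALF assayed for IL-6, total protein and neutrophil count. Mean ± SEM, n = 6.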

[6] = Acute toxicity in male ICR mouse assessed as reduction in body weight at 500 to 1000 mg/kg, po administered daily for 10 days and measured daily for 2 to 10 days; format: organism-based; conditions: in vivo, 240 h, dose 500-1000 mg/kg, time 10 day
Summary of the method: (§3)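 Male ICR mice (8 weeks, 30 g ± 2 g), acclimatised 1 week, randomised into 1000 mg/kg, 500 mg/kg and untreated control groups (n = 24 total). Dosed by daily gavage, compound dissolved in 0.5 % DMSO then added to normal saline. Body weight and behaviour recorded daily. Euthanised after 10 days; heart, liver, spleen, lung and kidney examined by H&E staining.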

Mus musculus [7] = experiment: Antiinflammatory activity in DSS-induced male C57BL/6 mouse model of inflammatory bowel disease assessed as inhibition of IL-6 release in plasma at 20 mg/kg, IG administered with compound and DSS for 7 days followed by DSS replacement with distilled water for 3 days; format: functional, organism-based; conditions: time 10.0 day
[8] = AUC (0 to infinity) in male Sprague-Dawley rat at 1 mg/kg, iv measured upto 24 hrs by triple quadrupole mass spectrometric analysis; format: ADME, organism-based; conditions: in vivo
Summary of the method: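 Male SD rats (8 weeks, 200 g ± 20 g), n = 3 per route. Oral: 10 mg/kg by gavage in 0.05 % DMSO/normal saline, tail-vein blood at 13 times from 10 min to 24 h. IV: 1 mg/kg tail vein in 5 % DMSO/30 % PEG400/65 % saline, 14 samples from 5 min to 24 h. Heparinised plasma precipitated with acetonitrile containing internal standard. Non-compartmental analysis on mean concentrations.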

Mus musculus [9] = experiment: Protection against LPS-induced C57BL/6 mouse model of acute lung injury assessed as reduction in number of neutrophils in BALF at 20 mg/kg, po administered 3 times for every 12 hrs followed by LPS stimulation at 5 mg/kg and measured after 6 hrs; format: functional, organism-based; conditions: time 30.0 hrs; summary of the method: as §2
Mus musculus [10] = experiment: Protection against LPS-induced C57BL/6 mouse model of acute lung injury assessed as reduction in inflammatory cell infiltration in lung at 20 mg/kg, po administered 3 times for every 12 hrs followed by LPS stimulation at 5 mg/kg and measured after 6 hrs by H and E staining based analysis; format: functional, organism-based; conditions: time 30.0 hrs
Summary of the method: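 LPS-induced ALI in C57BL/6 mice: 20 mg/kg orally three times at 12 h intervals, then intratracheal LPS 5 mg/kg, killed at 6 h. Lungs paraffin-embedded, cut into 5 μm sections and H&E stained. Viewed at ×20.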

[11] = Acute toxicity in male ICR mouse assessed as reduction in body weight at 500 to 1000 mg/kg, po administered daily and measured on day 1; format: organism-based; conditions: in vivo, 24 h, dose 500-1000 mg/kg, time 1 day; summary of the method: as §3

CC(=O)N1CCN(CCOc2cc(=O)oc3ccccc23)CC1
inhibition [1]: 5.93% | inhibition [2]: -9.11% | Activity (Mus musculus [3]): Active | Activity (Mus musculus [4]): Active | pIC50 (J774.A1): 5.34 | Activity (J774.A1; time 24.5 hrs): Dose-Dependent Effect | Activity (Mus musculus [5]): Active | Activity [6]: Non-Toxic | Activity (Mus musculus [7]): Active | AUC(0-inf) [8]: 1020 ng·h/mL | Activity (Mus musculus [9]): Active | Activity (Mus musculus [10]): Active | Activity [11]: Toxic
